Experimental data published in ChEMBL document CHEMBL5108090, “Structure-activity relationship study of PROTACs against hematopoietic prostaglandin D2 synthase” (RSC Med Chem, 2022).
Calls of active or inactive are those of the source. No cut-off for these calls is given here.

Columns and labels:
[1] = target: T1, Protein cereblon/Hematopoietic prostaglandin D synthase (Homo sapiens, UniProt O60760+Q96SW2); test: PROTAC activity at CRBN/H-PGDS in human KU812 cells assessed as reduction in H-PGDS levels incubated for 24 hrs by Western blotting analysis; format: cell-based, KU812 cell line
Procedure, shortened: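 KU812 cells were incubated with a compound concentration series for 24 h. SDS lysates (equal protein) were blotted for H-PGDS and β-actin with ECL quantification. The H-PGDS/actin ratio was set relative to DMSO (100%); mean ± SEM, n = 3. DC50 came from a linear fit through the three points spanning 50% protein level.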
Target sequence in this assay (O60760 whole entry): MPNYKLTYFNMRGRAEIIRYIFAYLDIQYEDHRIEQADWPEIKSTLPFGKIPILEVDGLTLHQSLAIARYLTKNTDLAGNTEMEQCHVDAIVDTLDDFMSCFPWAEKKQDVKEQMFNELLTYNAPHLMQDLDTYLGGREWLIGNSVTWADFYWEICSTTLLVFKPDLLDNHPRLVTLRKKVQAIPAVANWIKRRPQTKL
Target sequence in this assay (Q96SW2 whole entry): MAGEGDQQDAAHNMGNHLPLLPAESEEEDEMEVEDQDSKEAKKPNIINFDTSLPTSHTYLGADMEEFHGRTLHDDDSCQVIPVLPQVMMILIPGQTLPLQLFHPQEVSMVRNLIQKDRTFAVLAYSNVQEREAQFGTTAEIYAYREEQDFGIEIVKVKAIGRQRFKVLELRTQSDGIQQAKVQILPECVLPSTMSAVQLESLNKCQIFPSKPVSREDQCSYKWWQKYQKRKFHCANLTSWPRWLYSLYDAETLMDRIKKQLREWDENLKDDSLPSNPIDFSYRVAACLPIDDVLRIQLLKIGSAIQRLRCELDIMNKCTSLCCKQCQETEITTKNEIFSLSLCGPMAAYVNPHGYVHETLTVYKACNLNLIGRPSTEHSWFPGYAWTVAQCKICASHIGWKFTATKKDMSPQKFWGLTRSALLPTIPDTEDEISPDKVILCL

[2] = target: T1, Protein cereblon/Hematopoietic prostaglandin D synthase; test: PROTAC activity at CRBN/H-PGDS in human KU812 cells assessed as reduction in A23187-stimulated PGD2 levels at 10 nM preincubated for 24 hrs followed by A23187 stimulation for 30 mins by ELISA analysis relative to control; format: cell-based; settings: KU812 cell line, time 24.5 hrs
Procedure, shortened: (§1)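 KU812 cells (human CML; RPMI-1640, 10% FBS, penicillin–streptomycin) were treated with compound for 24 h. They were then stimulated with 5 μM calcium ionophore A23187 for 30 min. PGD2 in the culture medium was quantified by PGD2-MOX ELISA per the kit instructions.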
Target sequence in this assay (O60760 whole entry, looked up): as the sequence (O60760 whole entry) above
Target sequence in this assay (Q96SW2 whole entry, looked up): as the sequence (Q96SW2 whole entry) above

[3] = target: T2, Hematopoietic prostaglandin D synthase (Homo sapiens, UniProt O60760); test: Binding affinity to recombinant human H-PGDS incubated for 1 hrs by competitive fluorescence polarization assay
Procedure, shortened: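 Competitive FP assay using a commercial kit. Recombinant human H-PGDS, glutathione and fluorescent probe in assay buffer. Compounds were added from DMSO stocks at final 2.50 μM to 2.44 nM (11 points), in triplicate, for 1 h at room temperature. Read at ex 470/em 530 nm in mP. IC50 is the concentration giving a 50% mP reduction, from a semi-log plot.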

[4] = target: T2, Hematopoietic prostaglandin D synthase; test: Inhibition of H-PGDS in human KU812 cells assessed as reduction in A23187-stimulated PGD2 levels at 10 nM preincubated for 24 hrs followed by A23187 stimulation for 30 mins by ELISA analysis; format: cell-based; settings: KU812 cell line, time 24.5 hrs; procedure, shortened: as §1
[5] = target: T1, Protein cereblon/Hematopoietic prostaglandin D synthase; test: PROTAC activity at CRBN/H-PGDS in human KU812 cells assessed as reduction in H-PGDS levels at 1 nM incubated for 6 hrs by Western blotting analysis; format: cell-based; settings: KU812 cell line
Procedure, shortened: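 KU812 cells were exposed to compound for 6 h, with MG132 or MLN7243 co-treatment or ligand competition in some arms. Lysates in SDS buffer were boiled and equal protein by BCA was run on SDS-PAGE. Blots used anti-H-PGDS and anti-β-actin with ECL detection. H-PGDS/β-actin was normalized to the DMSO control (100%); mean ± SEM, n = 3.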
Target sequence in this assay (O60760 whole entry, looked up): as the sequence (O60760 whole entry) above
Target sequence in this assay (Q96SW2 whole entry, looked up): as the sequence (Q96SW2 whole entry) above

T2 sequence (O60760 whole entry): as the sequence (O60760 whole entry) above

| Compound | DC50 [1] [nM] | Activity [2] | IC50 [3] [nM] | inhibition [4] | Activity [5] |
| --- | --- | --- | --- | --- | --- |
| O=C1CCC(N2C(=O)c3cccc(N4CCN(C(=O)C5CCN(c6ccc(NC(=O)c7cnc(Oc8ccccc8)nc7)cc6)CC5)CC4)c3C2=O)C(=O)N1 (configuration not stated) | 0.0187 | Active | 116 | – | – |
| O=C(Nc1ccc(N2CCC(C(=O)N3CCOCC3)CC2)cc1)c1cnc(Oc2ccccc2)nc1 | – | – | 211 | Active | – |
| Cn1cccc1C(=O)N1CCN(C(=O)Nc2ccc(N3CCC(C(=O)N4CCN(c5ccc6c(c5)C(=O)N(C5CCC(=O)NC5=O)C6=O)CC4)CC3)cc2)CC1 (configuration not stated) | 0.0238 | Active | 124 | – | – |
| Cn1cccc1C(=O)N1CCN(C(=O)Nc2ccc(N3CCC(C(=O)N4CCN(c5cccc6c5C(=O)N(C5CCC(=O)NC5=O)C6=O)CC4)CC3)cc2)CC1 (configuration not stated) | 0.0714 | Active | 78.1 | – | – |
| O=C1CCC(N2C(=O)c3ccc(N4CCN(C(=O)C5CCN(c6ccc(NC(=O)c7cnc(Oc8ccccc8)nc7)cc6)CC5)CC4)cc3C2=O)C(=O)N1 (configuration not stated) | 0.0276 | Active | 196 | – | Active |
| Cn1cccc1C(=O)N1CCN(C(=O)Nc2ccc(N3CCC(C(=O)N4CCOCC4)CC3)cc2)CC1 | – | – | 134 | Active | – |
